The text below walks through data of ChEMBL document CHEMBL1671666, “Anti-human immunodeficiency virus activity, cross-resistance, cytotoxicity, and intracellular pharmacology of the 3'-azido-2',3'-dideoxypurine nucleosides” (Antimicrob Agents Chemother, 2009).

Counter-ions that a name gives are not always drawn. A value given as a limit tells only on which side of the number the result lay.

Data set [1] deals with Human immunodeficiency virus 1. Briefly: Antiviral activity against HIV1 infected in human HeLa P4/R5 cells assessed as inhibition of viral replication. Type of data set: functional, organism-based. Particulars: Human immunodeficiency virus 1, HeLa. A digest of the protocol: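 Single-cycle assay in P4/R5 HeLa cells carrying an HIV LTR-driven, Tat-activated β-galactosidase gene. Cells kept in phenol red-free DMEM with 10% FBS and 0.5 μg/ml puromycin. Virus stock titred on these cells by threefold endpoint dilution (Reed-Muench). At least three independent experiments.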

The test system of data set [2] is Human immunodeficiency virus 1. Kind of data set: Antiviral activity against HIV1 infected in human MT2 cells assessed as inhibition of viral replication. Format: functional, organism-based. To be noted: Human immunodeficiency virus 1, MT2.
Data set [3] concerns Human immunodeficiency virus 1. Briefly: Antiviral activity against HIV1 infected in human PBMC assessed as inhibition of viral replication. Format: functional, organism-based. A digest of the protocol: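 PBMC from healthy seronegative donors, isolated on a Ficoll-Hypaque gradient and stimulated with PHA for 2-3 days before infection. At least three independent experiments.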

The target in data set [4] is Human immunodeficiency virus type 1 reverse transcriptase (Human immunodeficiency virus 1) (UniProt Q72547). Kind of data set: Selectivity, ratio of Kpol to Kd for TTP to Kpol to Kd for compound at HIV1 reverse transcriptase. A digest of the protocol:
(§1)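 Pre-steady-state rapid quench with purified WT HIV-1 RT. Quenched with 0.5 M EDTA between 10 ms and 30 min. Products resolved on 7 M urea-16% polyacrylamide gels. Gives kpol and Kd; selectivity = (kpol/Kd)dNTP/(kpol/Kd)NRTI-TP. At least three independent experiments, mean ± SD.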

The target is the same in data set [5]. Briefly: Activity at HIV1 reverse transcriptase measured after 30 mins. A digest of the protocol:
as §1

The target is the same in data set [6]. Kind of data set: Ratio of Kpol to Kd for HIV1 reverse transcriptase. A digest of the protocol: as §1
Data set [7] addresses Human immunodeficiency virus type 1 reverse transcriptase (Human immunodeficiency virus 1, UniProt Q72547). Kind of data set: Binding affinity to HIV1 reverse transcriptase. A digest of the protocol: as §1
For data set [8], the system named is PBMC. Kind of data set: Drug level in PHA-stimulated human PBMC measured per 10^6 cells at 10 uM after 12 hrs by LC-MS analysis. Type of data set: ADME, cell-based. A digest of the protocol: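 PHA-stimulated human PBMC (24-30 × 10⁶ cells) exposed to a range of nucleoside concentrations for 12 h at 37°C in 5% CO2. […] Triphosphate reported in pmol/10⁶ cells. At least three experiments, mean ± SD.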

Data set [9] relates to Human immunodeficiency virus 1. Briefly: Antiviral activity against HIV1 harboring reverse transcriptase diserine insert between residues 69 and 70 infected in human HeLa P4/R5 cells assessed as inhibition of viral replication. Type of data set: functional, organism-based. Particulars: Human immunodeficiency virus 1, HeLa. A digest of the protocol:
(§2)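 Single-replication-cycle assay in P4/R5 cells: HeLa stably carrying a Tat-activated β-galactosidase gene under an HIV LTR promoter, grown in phenol red-free DMEM with 10% FBS and 0.5 μg/ml puromycin. Virus stocks were titred in P4/R5 cells by threefold endpoint dilution (Reed–Muench).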

Data set [10] in a line: Cytotoxicity against human PBMC after 2 to 4 days by MTT assay. Format: cell-based. In a few lines:
(§3)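 Log-phase cells seeded at 5 × 10³ to 5 × 10⁴ cells/well with 10-fold serial compound dilutions. Incubated 2-4 days; viability read by MTT staining. CC50 from concentration-response curves by the median effect method. Mean of at least three independent experiments.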

The nature of data set [11]: Cytotoxicity against human MT2 cells after 2 to 4 days by MTT assay. Type of data set: cell-based. In a few lines: as §3
The nature of data set [12]: Cytotoxicity against african green monkey Vero cells after 2 to 4 days by MTT assay. Format: cell-based. Particulars: chlorocebus sabaeus. A digest of the protocol: as §3
The nature of data set [13]: Cytotoxicity against human CEM cells after 2 to 4 days by MTT assay. Format: cell-based. Particulars: CEM cells (CCRF-CEM). In a few lines: as §3
(Tetrazolium dyes change colour on reduction, which living cells bring about.)

The subject of data set [14] is Human immunodeficiency virus 1. Briefly: Antiviral activity against HIV1 harboring reverse transcriptase K65R mutant infected in human HeLa P4/R5 cells assessed as inhibition of viral replication. To be noted: Human immunodeficiency virus 1, HeLa. Format: functional, organism-based. A digest of the protocol:
as §2

Data set [15] deals with Human immunodeficiency virus 1. Kind of data set: Antiviral activity against HIV1 harboring reverse transcriptase L74V mutant infected in human HeLa P4/R5 cells assessed as inhibition of viral replication. Format: functional, organism-based. Particulars: Human immunodeficiency virus 1, HeLa. A digest of the protocol: as §2
Data set [16] deals with Human immunodeficiency virus 1. Briefly: Antiviral activity against HIV1 harboring reverse transcriptase M184V mutant infected in human HeLa P4/R5 cells assessed as inhibition of viral replication. Type of data set: functional, organism-based. To be noted: Human immunodeficiency virus 1, HeLa. In a few lines:
as §2

The subject of data set [17] is Human immunodeficiency virus 1. Kind of data set: Antiviral activity against HIV1 harboring reverse transcriptase Q151M mutant infected in human HeLa P4/R5 cells assessed as inhibition of viral replication. Type of data set: functional, organism-based. To be noted: Human immunodeficiency virus 1, HeLa. In a few lines: as §2
Data set [18] has as its system Human immunodeficiency virus 1. Kind of data set: Antiviral activity against HIV1 harboring reverse transcriptase M41L/L210W/T215Y mutant infected in human HeLa P4/R5 cells assessed as inhibition of viral replication. Format: functional, organism-based. To be noted: Human immunodeficiency virus 1, HeLa. A digest of the protocol: as §2
Data set [19] has as its system Human immunodeficiency virus 1. Kind of data set: Antiviral activity against HIV1 harboring reverse transcriptase M41L/D67N/K70R/T215F/K219Q mutant infected in human HeLa P4/R5 cells assessed as inhibition of viral replication. To be noted: Human immunodeficiency virus 1, HeLa. Type of data set: functional, organism-based. In a few lines:
as §2

In data set [20] the test system is Human immunodeficiency virus 1. Kind of data set: Antiviral activity against HIV1 harboring reverse transcriptase D67N/K70R/T215F/K219Q mutant infected in human HeLa P4/R5 cells assessed as inhibition of viral replication. To be noted: Human immunodeficiency virus 1, HeLa. Type of data set: functional, organism-based. A digest of the protocol:
as §2

Data set [21] concerns Human immunodeficiency virus 1. Kind of data set: Antiviral activity against HIV1 harboring reverse transcriptase M41L/D67N/K70R/L210W/T215Y/K219Q mutant infected in human HeLa P4/R5 cells assessed as inhibition of viral replication. Format: functional, organism-based. To be noted: Human immunodeficiency virus 1, HeLa. A digest of the protocol:
as §2

Data set [22] in a line: Cytotoxicity against human HeLa P4/R5 cells.
In data set [23] the target is Human immunodeficiency virus type 1 reverse transcriptase (Human immunodeficiency virus 1) (UniProt Q72547). Kind of data set: Selectivity, ratio of Kpol to Kd for dCTP to Kpol to Kd for compound at HIV1 reverse transcriptase. In a few lines: as §1
Data set [24] relates to mitochondrial DNA. Kind of data set: Mitochondrial toxicity in human HepG2 cells assessed as percent inhibition of mitochondrial DNA at 10 uM after 14 days by real-time PCR. Format: cell-based. In a few lines:
(§4)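 Low-passage HepG2 cells seeded at 5,000 cells/well on collagen-coated plates and cultured 14 days with 10 or 100 μM NRTI. mtDNA and β-actin DNA quantified by real-time PCR in duplicate; mtDNA normalized to β-actin and expressed relative to untreated cells. At least two independent experiments; ranges given.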
For orientation: In qPCR the cycle at which signal appears reflects the starting amount.

Data set [25] concerns HepG2. Briefly: Mitochondrial toxicity in human HepG2 cells assessed as percent mitochondrial DNA production at 10 uM after 14 days by real-time PCR relative to control. Type of data set: cell-based. Particulars: hepg2, 336 h. A digest of the protocol: as §4
In data set [26] the test system is HepG2. Briefly: Mitochondrial toxicity in human HepG2 cells assessed as percent lactic acid production at 10 uM after 14 days by real-time PCR relative to beta-actin DNA. Format: cell-based. To be noted: hepg2, 336 h. A digest of the protocol:
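HepG2 cells cultured 14 days with 10 or 100 μM NRTI. Lactic acid quantified with a D-/L-lactic acid enzymatic test kit and expressed relative to β-actin DNA and to untreated control.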

The test system of data set [27] is beta-actin DNA. Briefly: Mitochondrial toxicity in human HepG2 cells assessed as percent inhibition of beta-actin DNA at 10 uM after 14 days by real-time PCR. Type of data set: cell-based. In a few lines: as §4

As usually defined, the IC50 is the concentration needed to halve the response being measured. In the case of `Nc1nc(NC2CC2)c2ncn([C@H]3C=C[C@@H](CO)C3)c2n1` [ABACAVIR SULFATE], the results for the IC50 in [1], in [2] and in [3] were 6.2 µM, 4.8 µM and 0.91 µM, respectively.

Take `Cc1cn([C@H]2C[C@H](N=[N+]=[N-])[C@@H](COP(=O)(O)OP(=O)(O)OP(=O)(O)O)O2)c(=O)[nH]c1=O`: the Selectivity ratio in data set [4] stood at 1. In addition, the Activity in [5] amounted to 8.8 s⁻¹. The Ratio in [6] stood at 4.4 µM⁻¹ s⁻¹.

One may read the Kd as the equilibrium constant for the complex coming apart. Compound `Cc1cn([C@H]2C[C@H](O)[C@@H](COP(=O)(O)OP(=O)(O)OP(=O)(O)O)O2)c(=O)[nH]c1=O` [DEOXYTHYMIDINE_TRIPHOSPHATE] yielded an Activity in [5] of 9.2 s⁻¹. In addition, in data set [7], the Kd worked out at 2.2 µM. In [6], the Ratio was determined as 4.2 µM⁻¹ s⁻¹.

In data set [8], `[N-]=[N+]=N[C@H]1C[C@H](n2cnc3c(=O)[nH]c(N)nc32)O[C@@H]1CO` yielded a Drug uptake of 0.2 pmol.

With `Nc1nc(=O)n([C@@H]2CS[C@H](CO)O2)cc1F` [EMTRICITABINE], the 50% inhibitory concentration (IC50) stood at 0.17 µM in [1], 0.044 µM in data set [2] and 0.001 µM in data set [3].

In data set [5], `Nc1ccn([C@H]2C[C@H](O)[C@@H](COP(=O)(O)OP(=O)(O)OP(=O)(O)O)O2)c(=O)n1` registered an Activity of 1.2 s⁻¹. Also, the Ratio in [6] was found to be 1.1 µM⁻¹ s⁻¹.

One may read the CC50 as the concentration giving 50% cytotoxicity. With `Cc1cn([C@H]2C[C@H](N=[N+]=[N-])[C@@H](CO)O2)c(=O)[nH]c1=O` [ZIDOVUDINE], the 50% inhibitory concentration (IC50) in [9] is 205 µM; in data set [1] it was 0.19 µM; in data set [2], 0.031 µM; in data set [14], 0.21 µM; in [15], 0.21 µM; in [16] it was 0.18 µM. Further, the IC50 in data set [17] was 214 µM; in data set [18], 10.4 µM; in [19], 96.7 µM; in data set [20], 11.9 µM; in [21] it was 58.6 µM. For the same compound, the CC50 in data set [10] was over 100 µM; in data set [11] it was 150 µM; in [12], over 100 µM; in [13] it was 86.2 µM; in [22], over 270 µM.

As to `Nc1ccn([C@@H]2CS[C@H](COP(=O)(O)OP(=O)(O)OP(=O)(O)O)O2)c(=O)n1`, in [23], the Selectivity ratio was determined as 17.8. Besides, in data set [5], the Activity turned out to be 0.023 s⁻¹. For the same compound, the Ratio in [6] turned out to be 0.06 µM⁻¹ s⁻¹.

With `Nc1ncnc2c1ncn2[C@H]1C[C@H](O)[C@@H](COP(=O)(O)OP(=O)(O)OP(=O)(O)O)O1`, the Activity in [5] worked out at 24.4 s⁻¹. Also, binding in [7] was characterised by a dissociation constant (Kd) of 3.2 µM. The Ratio in [6] turned out to be 7.6 µM⁻¹ s⁻¹.

The inhibition is how much of the control response was suppressed. Consider `Nc1ccn([C@H]2CC[C@@H](CO)O2)c(=O)n1` [ZALCITABINE], for which the inhibition at 336 h, 10 µM was 99.9% in data set [24] and 61.4% in data set [27]. The Activity in [25] was determined as 0.3%; in [26], 170%. Also, the half-inhibitory concentration (IC50) in data set [1] turned out to be 1.4 µM; in [2] it was 0.13 µM; in [3] it was 0.2 µM.

`Nc1nc2c(ncn2[C@H]2C[C@H](O)[C@@H](COP(=O)(O)OP(=O)(O)OP(=O)(O)O)O2)c(=O)[nH]1` [DEOXYGUANOSINE TRIPHOSPHATE]: in data set [5], the Activity is 7.5 s⁻¹. The same compound registered a dissociation constant Kd in [7] of 4.2 µM. Besides, in data set [6], the Ratio stood at 1.8 µM⁻¹ s⁻¹.
